The values that follow come from ChEMBL document CHEMBL4118097, “Selective Inhibitors of Dual Leucine Zipper Kinase (DLK, MAP3K12) with Activity in a Model of Alzheimer's Disease” (J Med Chem, 2017).

Activity calls are given as the source filed them.

Assay [1] addresses Protein kinase C zeta type (Homo sapiens) (UniProt Q05513). In words: Inhibition of PKCzeta (unknown origin) at 1 uM by FRET assay relative to control.
In assay [2] the target is Serine/threonine-protein kinase Nek9 (Homo sapiens) (UniProt Q8TD19). The experiment in a line: Inhibition of recombinant full length GST-tagged human NEK9 catalytic domain expressed in baculovirus expression system at 1 uM by FRET assay relative to control.
The target in assay [3] is Calcium/calmodulin-dependent protein kinase type 1 (Homo sapiens) (UniProt Q14012). The experiment in a line: Inhibition of recombinant full length His-tagged human CaMK1 expressed in baculovirus expression system at 1 uM by FRET assay relative to control.
Chain of Calcium/calmodulin-dependent protein kinase type 1 (Homo sapiens) (Q14012 whole entry, looked up): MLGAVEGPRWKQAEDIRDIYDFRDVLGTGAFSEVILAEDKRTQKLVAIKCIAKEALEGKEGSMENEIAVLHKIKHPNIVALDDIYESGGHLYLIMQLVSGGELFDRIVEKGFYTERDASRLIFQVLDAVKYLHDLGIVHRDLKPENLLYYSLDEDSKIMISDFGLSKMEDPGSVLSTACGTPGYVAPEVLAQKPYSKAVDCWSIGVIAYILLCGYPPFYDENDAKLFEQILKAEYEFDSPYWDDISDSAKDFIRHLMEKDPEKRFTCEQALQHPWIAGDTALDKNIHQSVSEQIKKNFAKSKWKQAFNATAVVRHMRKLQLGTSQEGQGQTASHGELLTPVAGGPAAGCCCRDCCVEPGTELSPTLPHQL
Assay [4] has as its target RAC-beta serine/threonine-protein kinase (Homo sapiens) (UniProt P31751). In words: Inhibition of recombinant full length His-tagged human AKT2 expressed in baculovirus expression system at 1 uM by FRET assay relative to control.
Assay [5] addresses Serine/threonine-protein kinase 26 (Homo sapiens) (UniProt Q9P289). The experiment in a line: Inhibition of recombinant GST-tagged human MST4 expressed in baculovirus at 1 uM by FRET assay relative to control.
Assay [6] concerns the target Serine/threonine-protein kinase 16 (Homo sapiens, UniProt O75716). In words: Inhibition of recombinant full length His-tagged human STK16 expressed in baculovirus expression system by FRET assay.
Assay [7] has as its system Mus musculus. In words: In-vivo inhibition of DLK in PS2APP mouse model assessed as reduction in phosphorylated c-jun level in cortical lysate at 50 mg/kg, po administered as single dose after 6 hrs by Western blot analysis. The assay is classed as functional, organism-based.
In assay [8] the target is Death-associated protein kinase 3 (Homo sapiens) (UniProt O43293). In words: Inhibition of recombinant full length GST-tagged human ZIPK expressed in baculovirus expression system at 1 uM by FRET assay relative to control.
Chain of Death-associated protein kinase 3 (Homo sapiens) (O43293 whole entry, looked up): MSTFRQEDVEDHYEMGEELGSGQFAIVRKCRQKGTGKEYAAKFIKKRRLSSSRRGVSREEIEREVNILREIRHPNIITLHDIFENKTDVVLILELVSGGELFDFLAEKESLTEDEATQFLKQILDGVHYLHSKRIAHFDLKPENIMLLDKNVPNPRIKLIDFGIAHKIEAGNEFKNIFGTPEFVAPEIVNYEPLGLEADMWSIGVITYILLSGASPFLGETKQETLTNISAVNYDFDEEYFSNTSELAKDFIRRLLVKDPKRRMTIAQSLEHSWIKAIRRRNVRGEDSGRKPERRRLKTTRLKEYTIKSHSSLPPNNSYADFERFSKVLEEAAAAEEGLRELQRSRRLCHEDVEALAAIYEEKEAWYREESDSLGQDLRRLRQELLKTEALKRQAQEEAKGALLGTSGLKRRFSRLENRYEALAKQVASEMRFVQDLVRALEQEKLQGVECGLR
Assay [9] deals with Mus musculus. In words: Down regulation of phosphorylated MKK4 level in cortical lysate of PS2APP mouse model at 15 to 50 mg/kg, po administered as single dose after 6 hrs by Western blot analysis. The assay is classed as functional, organism-based. A general note: Immunoblotting shows a protein as a band on a membrane.
Assay [10] relates to Mus musculus. In words: In-vivo inhibition of DLK in PS2APP mouse model assessed as reduction in phosphorylated c-jun level in cortical lysate at 15 mg/kg, po administered as single dose after 6 hrs by Western blot analysis. The assay is classed as functional, organism-based.
For assay [11], the target named is Tyrosine-protein kinase FRK (Homo sapiens) (UniProt P42685). In words: Inhibition of recombinant full length GST-tagged human FRK cytoplasmoic domain expressed in baculovirus expression system at 1 uM by FRET assay relative to control. In short, it runs like this: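 Single-concentration screen at 1 μM in Life Technologies SelectScreen, across a 220-kinase panel. Z′-LYTE format measures phosphorylation of a labeled peptide by FRET. Results are reported as percent inhibition.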
Chain of Tyrosine-protein kinase FRK (Homo sapiens) (P42685 whole entry, the tested form may be a part): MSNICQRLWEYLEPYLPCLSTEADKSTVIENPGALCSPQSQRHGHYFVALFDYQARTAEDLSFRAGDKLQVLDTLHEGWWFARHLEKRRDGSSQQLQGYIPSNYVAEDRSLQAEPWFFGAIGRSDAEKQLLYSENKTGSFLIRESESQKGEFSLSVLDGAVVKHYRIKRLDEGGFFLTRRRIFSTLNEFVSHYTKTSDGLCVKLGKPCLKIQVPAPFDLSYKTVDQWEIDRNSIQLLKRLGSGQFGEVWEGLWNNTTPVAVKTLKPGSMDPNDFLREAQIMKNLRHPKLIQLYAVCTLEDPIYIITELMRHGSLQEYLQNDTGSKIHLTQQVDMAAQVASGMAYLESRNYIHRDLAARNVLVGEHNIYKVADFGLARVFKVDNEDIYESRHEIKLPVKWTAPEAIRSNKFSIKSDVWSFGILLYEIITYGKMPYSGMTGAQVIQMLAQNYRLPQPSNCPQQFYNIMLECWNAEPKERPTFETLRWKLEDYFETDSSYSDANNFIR

Assay [12] has as its target cAMP-dependent protein kinase catalytic subunit PRKX (Homo sapiens) (UniProt P51817). The experiment in a line: Inhibition of full length GST-tagged human PRKX expressed in Escherichia coli at 1 uM by FRET assay relative to control.
Assay [13] has as its target Serine/threonine-protein kinase pim-1 (Homo sapiens) (UniProt P11309). The experiment in a line: Inhibition of full length His-tagged human PIM1 expressed in baculovirus expression system at 1 uM by FRET assay relative to control.
The subject of assay [14] is Mus musculus. The experiment in a line: In-vivo inhibition of DLK in PS2APP mouse model assessed as reduction in phosphorylated c-jun level in cortical lysate at 15 mg/kg, po administered as single dose after 6 hrs by Western blot analysis relative to control. The assay is classed as functional. In short, it runs like this: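 Homozygous PS2APP mice aged 9–10 months got one oral dose of 15 mg/kg as an MCT suspension, or vehicle; n = 7–8 per group. At 6 h: terminal plasma by cardiac puncture under deep anaesthesia, then PBS perfusion. Left cortex frozen at −80 °C and homogenised in 10 volumes RIPA. p-c-Jun read by Western blot with a GAPDH control, compared with vehicle (Dunnett's test).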

Assay [15] has as its target Protein kinase C beta type (Homo sapiens) (UniProt P05771). In words: Inhibition of PKCbeta1 (unknown origin) at 1 uM by FRET assay relative to control.
Assay [16] concerns the target Serine/threonine-protein kinase PAK 4 (Homo sapiens, UniProt O96013). In words: Inhibition of recombinant GST-tagged human PAK4 catalytic domain expressed in baculovirus expression system by FRET assay.
Assay [17] deals with Mus musculus. The experiment in a line: Down regulation of phosphorylated JNK level in cortical lysate of PS2APP mouse model at 15 to 50 mg/kg, po administered as single dose after 6 hrs by Western blot analysis. The assay is classed as functional, organism-based.
In assay [18] the target is 5-hydroxytryptamine receptor 4 (Homo sapiens) (UniProt Q13639). In words: Binding affinity to 5HT4e receptor (unknown origin) receptor at 10 uM relative to control. In short, it runs like this:
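Broad radioligand-binding and enzyme screening panel covering 42 targets (biogenic amine and neuropeptide receptors, ion channels, neurotransmitter transporters, acetylcholinesterase). Single test concentration of 10 μM. Results expressed as binding relative to control, with a hit defined as >50% of control.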

For assay [19], the target named is Serine/threonine-protein kinase PAK 1 (Homo sapiens) (UniProt Q13153). In words: Inhibition of recombinant full length GST-tagged human PAK1 expressed in baculovirus expression system at 1 uM by FRET assay relative to control.
Assay [20] concerns the target Phosphatidylinositol 4,5-bisphosphate 3-kinase catalytic subunit gamma isoform (Homo sapiens) (UniProt P48736). The experiment in a line: Inhibition of recombinant full length His-tagged human PI3KG at 1 uM by FRET assay relative to control.
Assay [21] has as its target Calcium/calmodulin-dependent protein kinase type IV (Homo sapiens) (UniProt Q16566). The experiment in a line: Inhibition of recombinant full length GST-tagged human CamK4 expressed in Escherichia coli at 1 uM by FRET assay relative to control.
Assay [22] has as its target Tyrosine-protein kinase receptor UFO (Homo sapiens, UniProt P30530). The experiment in a line: Inhibition of recombinant His-tagged human AXL (473 to end residues) cytoplasmic domain expressed in insect cells by FRET assay.
The target in assay [23] is Macrophage colony-stimulating factor 1 receptor (Homo sapiens, UniProt P07333). In words: Inhibition of recombinant His-tagged human CSF1R cytoplasmic domain (538 to 910 residues) expressed in baculovirus expression system by FRET assay.
Another assay deals with Ephrin type-A receptor 7 (Homo sapiens, UniProt Q15375). The experiment in a line: Inhibition of recombinant GST-tagged human EphA7 cytoplasmic domain expressed in baculovirus expression system by FRET assay.
Chain of Ephrin type-A receptor 7 (Q15375 whole entry, the tested form may be a part, canonical isoform): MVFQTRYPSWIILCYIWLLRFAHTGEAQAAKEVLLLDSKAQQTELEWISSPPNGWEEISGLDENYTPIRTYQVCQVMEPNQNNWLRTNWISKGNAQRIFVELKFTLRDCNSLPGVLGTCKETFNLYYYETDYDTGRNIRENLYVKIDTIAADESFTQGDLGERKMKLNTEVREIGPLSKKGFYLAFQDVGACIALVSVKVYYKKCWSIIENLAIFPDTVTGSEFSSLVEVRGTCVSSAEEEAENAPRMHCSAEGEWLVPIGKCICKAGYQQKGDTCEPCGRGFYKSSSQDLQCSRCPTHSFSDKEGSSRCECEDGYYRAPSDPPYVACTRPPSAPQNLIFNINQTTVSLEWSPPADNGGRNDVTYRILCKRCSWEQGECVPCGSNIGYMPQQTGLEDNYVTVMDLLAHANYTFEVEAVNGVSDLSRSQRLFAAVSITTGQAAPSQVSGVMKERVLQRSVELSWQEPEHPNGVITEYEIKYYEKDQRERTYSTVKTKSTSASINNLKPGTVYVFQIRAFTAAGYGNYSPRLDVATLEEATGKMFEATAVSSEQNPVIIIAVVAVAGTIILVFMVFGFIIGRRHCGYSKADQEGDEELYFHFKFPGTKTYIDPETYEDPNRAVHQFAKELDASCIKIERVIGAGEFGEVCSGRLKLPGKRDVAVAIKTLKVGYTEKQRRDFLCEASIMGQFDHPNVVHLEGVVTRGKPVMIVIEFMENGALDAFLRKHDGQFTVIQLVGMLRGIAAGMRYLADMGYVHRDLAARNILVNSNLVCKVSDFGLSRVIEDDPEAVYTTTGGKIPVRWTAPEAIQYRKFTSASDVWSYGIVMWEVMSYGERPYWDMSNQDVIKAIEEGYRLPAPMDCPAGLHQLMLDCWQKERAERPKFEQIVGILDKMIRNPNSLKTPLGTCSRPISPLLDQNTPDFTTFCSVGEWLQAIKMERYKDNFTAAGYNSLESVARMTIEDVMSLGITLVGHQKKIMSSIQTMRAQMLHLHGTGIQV
Assay [24] concerns the target Casein kinase I isoform gamma-2 (Homo sapiens) (UniProt P78368). The experiment in a line: Inhibition of CK1gamma2 (unknown origin) at 1 uM by FRET assay relative to control.
In another assay the target is Myotonin-protein kinase (Homo sapiens, UniProt Q09013). The experiment in a line: Inhibition of full length recombinant human DMPK expressed in baculovirus expression system by FRET assay.

Chain of cAMP-dependent protein kinase catalytic subunit PRKX (Homo sapiens) (P51817 whole entry): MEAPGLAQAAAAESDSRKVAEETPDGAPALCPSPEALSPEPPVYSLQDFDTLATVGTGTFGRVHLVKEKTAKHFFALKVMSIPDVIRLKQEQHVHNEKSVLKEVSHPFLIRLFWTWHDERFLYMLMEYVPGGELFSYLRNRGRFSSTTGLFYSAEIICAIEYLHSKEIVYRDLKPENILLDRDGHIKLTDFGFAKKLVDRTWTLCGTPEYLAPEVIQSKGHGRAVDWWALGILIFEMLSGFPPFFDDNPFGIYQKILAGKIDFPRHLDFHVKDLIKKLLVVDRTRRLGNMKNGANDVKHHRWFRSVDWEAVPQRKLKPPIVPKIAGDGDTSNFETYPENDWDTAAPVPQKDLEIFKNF
Chain of 5-hydroxytryptamine receptor 4 (Homo sapiens) (Q13639 whole entry): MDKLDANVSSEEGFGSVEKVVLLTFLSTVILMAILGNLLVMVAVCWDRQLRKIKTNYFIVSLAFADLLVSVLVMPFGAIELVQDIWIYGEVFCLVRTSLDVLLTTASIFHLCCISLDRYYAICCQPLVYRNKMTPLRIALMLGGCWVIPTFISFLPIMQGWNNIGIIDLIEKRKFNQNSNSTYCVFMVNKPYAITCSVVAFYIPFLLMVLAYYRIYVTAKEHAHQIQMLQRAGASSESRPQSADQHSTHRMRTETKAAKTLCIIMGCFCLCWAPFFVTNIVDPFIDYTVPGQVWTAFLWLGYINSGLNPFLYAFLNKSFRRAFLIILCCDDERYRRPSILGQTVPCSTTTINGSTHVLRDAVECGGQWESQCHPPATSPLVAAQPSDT
Chain of RAC-beta serine/threonine-protein kinase (Homo sapiens) (P31751 whole entry): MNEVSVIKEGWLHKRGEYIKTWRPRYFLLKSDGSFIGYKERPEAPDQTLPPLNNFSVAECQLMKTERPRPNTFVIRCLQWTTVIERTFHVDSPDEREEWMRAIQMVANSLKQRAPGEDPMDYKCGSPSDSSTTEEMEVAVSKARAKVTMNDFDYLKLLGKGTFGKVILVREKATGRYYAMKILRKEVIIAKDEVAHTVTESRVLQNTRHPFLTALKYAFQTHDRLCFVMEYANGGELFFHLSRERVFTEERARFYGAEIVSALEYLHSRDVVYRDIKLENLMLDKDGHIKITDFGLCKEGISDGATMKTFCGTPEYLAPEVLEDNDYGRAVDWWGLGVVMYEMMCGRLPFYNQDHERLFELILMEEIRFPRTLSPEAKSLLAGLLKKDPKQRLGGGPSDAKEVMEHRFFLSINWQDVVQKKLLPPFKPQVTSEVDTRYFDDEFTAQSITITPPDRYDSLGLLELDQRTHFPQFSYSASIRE
Chain of Serine/threonine-protein kinase pim-1 (Homo sapiens) (P11309 whole entry, looked up, the tested form may be a part): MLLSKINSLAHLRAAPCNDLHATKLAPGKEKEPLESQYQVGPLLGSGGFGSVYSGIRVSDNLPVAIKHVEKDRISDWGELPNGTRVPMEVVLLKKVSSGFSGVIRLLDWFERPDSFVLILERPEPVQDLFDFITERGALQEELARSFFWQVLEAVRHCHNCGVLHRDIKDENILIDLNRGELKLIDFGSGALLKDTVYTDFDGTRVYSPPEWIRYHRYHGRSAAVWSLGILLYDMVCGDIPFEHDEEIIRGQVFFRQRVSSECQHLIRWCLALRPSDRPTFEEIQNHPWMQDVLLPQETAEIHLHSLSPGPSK
Chain of Protein kinase C beta type (Homo sapiens) (P05771 2-671 limits assumed): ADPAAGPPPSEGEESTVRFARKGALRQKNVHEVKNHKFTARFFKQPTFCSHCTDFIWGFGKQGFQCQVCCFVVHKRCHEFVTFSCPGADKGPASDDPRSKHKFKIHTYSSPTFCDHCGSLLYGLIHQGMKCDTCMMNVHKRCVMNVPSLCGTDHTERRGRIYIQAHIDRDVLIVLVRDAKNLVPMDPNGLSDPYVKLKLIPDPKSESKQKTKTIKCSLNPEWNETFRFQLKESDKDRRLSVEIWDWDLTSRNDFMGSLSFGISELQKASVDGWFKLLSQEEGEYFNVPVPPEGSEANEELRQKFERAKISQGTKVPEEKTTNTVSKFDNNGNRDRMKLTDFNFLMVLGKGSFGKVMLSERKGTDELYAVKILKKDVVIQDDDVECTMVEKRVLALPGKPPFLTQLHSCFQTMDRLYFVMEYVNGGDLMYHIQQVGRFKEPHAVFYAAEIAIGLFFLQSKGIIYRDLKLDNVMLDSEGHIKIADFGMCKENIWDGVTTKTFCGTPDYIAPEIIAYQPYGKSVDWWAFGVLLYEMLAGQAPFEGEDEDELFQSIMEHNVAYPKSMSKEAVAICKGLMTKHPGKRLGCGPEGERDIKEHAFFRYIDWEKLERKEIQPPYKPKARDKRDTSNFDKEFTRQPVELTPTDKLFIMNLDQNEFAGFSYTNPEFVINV
Chain of Serine/threonine-protein kinase 26 (Homo sapiens) (Q9P289 2-416 limits assumed): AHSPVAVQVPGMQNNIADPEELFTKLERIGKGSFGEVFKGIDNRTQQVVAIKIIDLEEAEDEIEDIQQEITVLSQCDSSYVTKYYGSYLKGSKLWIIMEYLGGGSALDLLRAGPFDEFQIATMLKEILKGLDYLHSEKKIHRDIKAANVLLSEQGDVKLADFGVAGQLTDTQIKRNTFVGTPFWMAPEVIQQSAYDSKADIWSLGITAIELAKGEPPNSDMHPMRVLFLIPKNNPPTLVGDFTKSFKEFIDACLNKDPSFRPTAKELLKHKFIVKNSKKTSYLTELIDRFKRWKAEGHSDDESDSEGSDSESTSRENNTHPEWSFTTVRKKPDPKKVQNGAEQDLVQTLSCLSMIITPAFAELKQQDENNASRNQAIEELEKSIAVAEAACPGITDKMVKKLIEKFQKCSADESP

Turning to `CC(C)n1nc(-c2cnc(N)c(OC(F)(F)F)c2)cc1[C@H]1[C@@H]2CN(C3COC3)C[C@@H]21`, the inhibition is 5.9% in [1]; -3.4% in [2]; -5.9% in [3]; 3.1% in assay [4]; -3.5% in assay [5]; 3.5% in assay [8]. Besides, the inhibition in assay [11] was 14.4%; in [12], -2.9%; in assay [13], -4.6%; in assay [15], 1.1%. The IC50 in [6] is 1520 nM; in assay [16], 673 nM. The inhibition entry in the assay on Mus musculus [7] and with Mus musculus [10] was “Active” in each case. The outcome in the assay on Mus musculus [9] and with Mus musculus [17] was Active. Moreover, the inhibition in vivo at 15 mg/kg in the assay on Mus musculus [14] was determined as 42%. The Activity in assay [18] was greater than 50%.
With `Nc1ncc(-c2cc([C@H]3[C@@H]4CN(C5COC5)C[C@@H]43)n(CC3CC3)n2)cc1C(F)(F)F`, the inhibition was 0.7% in assay [19]; -0.3% in assay [4]; 12.4% in assay [20]; 12.4% in assay [21]; 19.7% in assay [11]; -7.2% in assay [12]. The inhibition in assay [13] was -4%; in [15] it was -7.3%; in assay [24], 7.1%. Besides, the IC50 was determined as 448 nM in assay [22], 1220 nM in [23], 665 nM at Ephrin type-A receptor 7 and 1380 nM on Myotonin-protein kinase. The compound also had an Activity in assay [18] greater than 50%.

A word on the inhibition: it is the change of the read-out against control, counted positive when it falls. Broadly, the IC50 is the concentration that inhibits the measured activity by half. What is called inhibition in vivo is the share of the control response that was lost under treatment.
